Test [1] can be described thus: OD615 S. cerevisiae growth inhibition, permissive medium, pilot counter-assay, permissive growth control for S. cerevisiae lifespan shortening project (AID 705;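 active means growth inhibition above 25% in both replicates, a cutoff set 3 SD above the mean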). The following applies: OD615, 24 h, at 10 µM, hits give high values. In short, it runs like this: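 Test system: Saccharomyces cerevisiae strain carrying genetically modified DeaD replicative-lifespan system; buffer or medium: SC raffinose/galactose permissive medium; dosing: one dose 10 µM, DMSO 0.25% final; times: 24 h exposure, 30 °C; measured by: OD at 615 nm; read-out basis: growth inhibition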

Test [2] is described as follows: Restrictive medium S. cerevisiae growth inhibition, OD615, pilot screen of yeast lifespan reduction project, restrictive growth control (AID 706;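 active means growth inhibition above a set limit, 3 SD over mean compound inhibition, in both replicates, cut at about 43% in these data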;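 further: modified DeaD lifespan yeast strain shifted to restrictive glucose medium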). The settings on record: OD615, 48 h, at 10 µM, hits give high values. In short, it runs like this: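 material = engineered S. cerevisiae DeaD strain | buffer or medium = glucose-based CSMM-D restrictive medium | dosing = one concentration, 10 µM final, 0.25% DMSO | schedule = 4 h pre-growth plus 48 h compound exposure, 30 °C | detection = OD615 absorbance reading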

A short description of test [3]: viability gain of MRP-1-high H69AR cells under doxorubicin, pilot screen, MRP-1 activator project, CellTiter-Glo, duplicate (AID 807).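 Further: compound pretreatment 18-22 h then 72 h combined with doxorubicin; 0% = doxorubicin alone and 100% = vehicle without doxorubicin.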 The following applies: H69AR viability with doxorubicin, CellTiter-Glo luminescence; at 10 µM; hits give high values.
A short description of test [4]: growth suppression of beta-catenin knockout HCT116, pilot screen, human colon tumor cells (AID 823;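 active means cell viability at or below a set limit in both duplicate runs, the limit being the all-compound median minus 4 SD, cut at about 23% in these data, passing the limit was not always enough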;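 further: 0% = wells killed by 20 µM Hyamine and 100% = untreated DMSO cell wells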). The settings on record: CellTiter-Glo, 60 h, at 10 µM, hits give low values. Background: In ATP-based viability assays light output follows the ATP content of the culture.
The nature of test [5]: growth suppression of PTEN-deleted HCT116, pilot screen, cell-based, HCT116 clonal line, CellTiter-Glo (AID 824;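 active means viability at or below 27.92% in each of two runs, the all-compound median minus 4 SD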;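 further: 0% = 20 µM Hyamine control and 100% = vehicle cell control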). The following applies: 60 h, at 10 µM, hits give low values.
The nature of test [6]: inhibitors of the yeast RAM network, pilot screen, dse1pr::URA3 reporter, 5-FOA selection (AID 869;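 active means inhibition over a set limit, the all-compound mean plus 3 SD, in both replicate runs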;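 further: 0% = DMSO wells with no growth and 100% = 10 µM 1-NA-PP1 with full growth; RAM network block rescues cells from 5-FOA so hits raise OD615 growth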). The following applies: S. cerevisiae dse1pr::URA3 5-FOA growth, OD615, 2 d; at 10 µM; hits give high values; strain carries analog-sensitive mutant Cbk1 kinase.
Test [7] is described as follows: RAM signaling pathway blockade in yeast – S. cerevisiae, Pdr1DBD-CYC8 efflux-inhibited sensitized strain, primary screen (AID 1298;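 active means RAM network inhibition above 8.4% in each of two replicates, 3 SD over the compound average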;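 further: 0% = DMSO untreated cells without growth and 100% = 10 µM 1-NA-PP1 full growth; higher means more yeast growth rescued from 5-FOA killing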). The settings on record: S. cerevisiae cbk1-as DSE1-URA3 strain, 5-FOA growth OD615, 2 d; at 50 µM; hits give high values.

The record followed here is PubChem BioAssay.

A number with no mark means an inactive call. Results filed as inconclusive are left out. Active and inactive are the calls of the source.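 How the source made its calls, unless noted: active means viability increase at or above a cutoff of the median across tested compounds plus 3 SD (cut at about 8.5% in these data, passing the limit was not always enough); inconclusive means some gains above the cutoff, reason not given; inactive means the rest.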

For orientation: viability means a read-out of living cells in per cent, often relative to untreated cells. The inhibition is the relative decrease from the control value, in per cent.

For the compound `CCOC(=O)C1CCCN(C(=O)c2ccc(CNc3c(N4CCC(C)CC4)c(=O)c3=O)cc2)C1` (centres undefined), the growth inhibition in test [1] was -16.1%; in test [2], -24.3%. Besides, the viability increase in test [3] is 0.29%. In addition, the figures for the viability in test [4] and in test [5] were 102% and 98.9%, respectively. For the same compound, the inhibition in test [6] is 2.57%. In test [7], the RAM network inhibition was 4.84%.

Regarding `Cn1c(Cn2c(=O)sc3ccccc32)nnc1SCC(=O)N1CCCC1`, the growth inhibition in test [1] is -7.01%; in test [2], -4.62%. Besides, the viability increase in test [3] is 0.61%. The figures for the viability in test [4] and in test [5] were 97% and 99.3%, respectively. The inhibition in test [6] was 1.95%. Also, the RAM network inhibition in test [7] is 6.71%.

`O=C(NCCN1CCOCC1)c1ccc2c(c1)N(Cc1ccccc1)CCS2`: the growth inhibition in test [1] was -1.33%; in test [2], -3.97%. In addition, the viability increase in test [3] is -2.25%. Besides, the viability was 93.2% in test [4] and 94.5% in test [5]. For the same compound, the inhibition in test [6] is 1.02%. The RAM network inhibition in test [7] was 6.44%.

`CC1CCCC(NC(=O)c2ccc(CNc3c(N4CCCC4)c(=O)c3=O)cc2)C1C` (centres undefined): the growth inhibition was -6.62% in test [1] and 2.02% in test [2]. In addition, in test [3], the viability increase is -2.4%. The viability is 90.7% in test [4] and 84.4% in test [5]. In addition, the inhibition in test [6] was 2.51%. Further, the RAM network inhibition in test [7] is 2.5%.

With `Clc1ccc2nc3ccccn3c2c1`, the growth inhibition in test [1] is -6.63%; in test [2], -5.02%. Further, in test [3], the viability increase is -4.02%. Moreover, the viability in test [4] was 109%; in test [5] it was 106%. In test [6], the inhibition was 1.56%. Also, the RAM network inhibition in test [7] is 2.48%.

For the compound `COC(=O)Cn1c(CN2CCc3ccccc3C2)nc2c1c(=O)n(C)c(=O)n2C`, the growth inhibition in test [1] was -4.78%; in test [2] it was 0.56%. Further, the viability increase in test [3] was -1.18%. Besides, the figures for the viability in test [4] and in test [5] were 95.6% and 96.2%, respectively. The inhibition in test [6] is 1.31%. In addition, the RAM network inhibition in test [7] was 8.74%.

As to `CC(C)CCNC(=O)CCS(=O)(=O)c1cccc2nonc12`, the growth inhibition in test [1] was -8.87%; in test [2], -22.1%. In test [3], the viability increase is -1.75%. Moreover, the viability in test [4] was 105%; in test [5], 103%. Moreover, the inhibition in test [6] was 1.04%. Also, in test [7], the RAM network inhibition was 4.52%.

Take `CC1CCN(C(=O)CSc2nnc(-c3ccco3)o2)CC1`: the growth inhibition in test [1] was 0.09%; in test [2], 6.93%. In addition, the viability increase in test [3] is 0.32%. The viability in test [4] was 106%; in test [5], 102%. Besides, the inhibition in test [6] is 2.54%. The RAM network inhibition in test [7] was 1.64%.

On to `Cc1cc2c3nonc3ccc2n1-c1ccccc1`, for which the growth inhibition was -16.1% in test [1] and -15% in test [2]. Moreover, the viability increase in test [3] was -2.59%. The viability in test [4] is 83%; in test [5] it was 86%. Besides, the inhibition in test [6] is 0.9%. Also, the RAM network inhibition in test [7] is 6.15%.

On to `COc1cc(NC(=O)c2ccc(S(=O)(=O)N(C)C)cc2)cc(OC)c1OC`, for which the growth inhibition in test [1] is -4.25%; in test [2], -12.5%. In addition, the viability increase in test [3] was -2.66%. Besides, the figures for the viability in test [4] and in test [5] were 92.9% and 94.3%, respectively. Also, the inhibition in test [6] is 0.985%. Further, the RAM network inhibition in test [7] is 3.48%.

`CC1CCCCC1NC(=O)CCS(=O)(=O)c1cccc2nonc12` (centres undefined): the growth inhibition in test [1] was -0.105%; in test [2] it was 2.68%. Besides, the viability increase in test [3] is -2.34%. Further, the viability in test [4] is 98.9%; in test [5], 102%. Moreover, the inhibition in test [6] is -0.06%. In addition, the RAM network inhibition in test [7] is 0.88%.

With `CCN(Cc1ccccc1)C(=O)CSc1nc(C)cc(C)c1C#N`, the values for the growth inhibition in test [1] and in test [2] were -12.8% and -2.79%, respectively. The viability increase in test [3] is 4.58%. The values for the viability in test [4] and in test [5] were 104% and 87.3%, respectively. In addition, the inhibition in test [6] is 2.48%. Moreover, the RAM network inhibition in test [7] was 0.99%.

As for `O=C(COC(=O)C1CC(=O)N(C2CCCCC2)C1)c1ccc(F)cc1` (centres undefined), the values for the growth inhibition in test [1] and in test [2] were -2.56% and 0.43%, respectively. Moreover, the viability increase in test [3] is -2.49%. In addition, the viability in test [4] is 108%; in test [5] it was 101%. Besides, the inhibition in test [6] was 0.95%. Besides, in test [7], the RAM network inhibition is 2.97%.

Turning to `Cc1ccccc1-c1c(C)oc2cc(O)ccc2c1=O`, the figures for the growth inhibition in test [1] and in test [2] were 1.68% and -0.005%, respectively. Besides, the viability increase in test [3] is -4.28%. Also, the results for the viability in test [4] and in test [5] were 96.8% and 92.2%, respectively. Further, the inhibition in test [6] is 2.21%. Further, the RAM network inhibition in test [7] is 2.67%.

Consider `COC(=O)Cn1cnc2c(nnn2-c2cccc(Cl)c2)c1=O`, for which the growth inhibition in test [1] is -0.625%; in test [2], 0.135%. The viability increase in test [3] is 1.53%. Also, the viability in test [4] is 108%; in test [5] it was 99.4%. The inhibition in test [6] was 1.28%. The RAM network inhibition in test [7] is -1.59%.

As to `CC(=O)OC1c2c(ccc3ccc(=O)oc23)OC(C)(C)C1OC(=O)CC(C)C` (centres undefined), the growth inhibition in test [1] is -18.4%; in test [2] it was -10%. In test [3], the viability increase was 1.31%. Besides, the values for the viability in test [4] and in test [5] were 84.7% and 80.8%, respectively. The inhibition in test [6] is 1.1%. In addition, the RAM network inhibition in test [7] is 10%.

Take `CC(=O)Nc1ccc(S(=O)(=O)Nc2nc3ccccc3nc2Sc2nncn2C)cc1`: the growth inhibition is 1.94% in test [1] and 11.7% in test [2]. The viability increase in test [3] is -2.89%. The viability in test [4] and in test [5] was 98.1% each time. Moreover, the inhibition in test [6] is 1.86%. In addition, in test [7], the RAM network inhibition is 2.12%.

For `O=S(=O)(c1cccc2cccnc12)N(CCO)CCO`, the growth inhibition in test [1] was -15.2%; in test [2], -15.5%. The viability increase in test [3] was -0.99%. Also, the viability was 103% in test [4] and 101% in test [5]. Besides, the inhibition in test [6] was 2.62%. For the same compound, the RAM network inhibition in test [7] was 2.69%.

With `O=C(c1cc2ccccn2n1)N1CCN(Cc2ccccc2)CC1`, the growth inhibition in test [1] was 1.21%; in test [2] it was 7.58%. The viability increase in test [3] is -0.74%. Moreover, the viability is 104% in test [4] and 87.7% in test [5]. Further, the inhibition in test [6] is 0.99%. Also, in test [7], the RAM network inhibition was 2.76%.

`CCOC(=O)N1CCC(NC(=O)C2CCN(Cc3nc(-c4ccc(CC)cc4)oc3C)CC2)CC1`: the growth inhibition in test [1] was -8.25%; in test [2], -7.78%. Also, the viability increase in test [3] is -1.2%. Also, the values for the viability in test [4] and in test [5] were 84.2% and 85.9%, respectively. In addition, in test [6], the inhibition is 0.435%. In addition, in test [7], the RAM network inhibition was 0.29%.

Consider `COc1ccccc1NC1C=CS(=O)(=O)C1` (centres undefined), for which the values for the growth inhibition in test [1] and in test [2] were -1.03% and 0.12%, respectively. Further, the viability increase in test [3] is -2.42%. Besides, the results for the viability in test [4] and in test [5] were 99.5% and 94.4%, respectively. Moreover, the inhibition in test [6] was 0.335%. Moreover, in test [7], the RAM network inhibition is 4.65%.

In the case of `COc1cccc2sc(Nc3nnc(-c4ccccc4Cl)o3)nc12`, the results for the growth inhibition in test [1] and in test [2] were -29.8% and -13.7%, respectively. In test [3], the viability increase is -4.31%. Besides, the viability in test [4] is 15.4% (active); in test [5], 18.8% (active). In addition, in test [6], the inhibition was 1.1%. In addition, the RAM network inhibition in test [7] was 1.26%.
